Most compounds without a hit are left out; they make up all but 0.99% or so of the library.
CaV13 FRET inh = Primary screen for inhibitors of IQ motif and Ca2+-dependent inactivation inhibitor domain binding in CACNA1D, Förster resonance energy transfer in living cells, …. HEK cells, CFP/YFP FRET ICDI-IQ, plate reader, 10 min; percent FRET-ratio fall versus neutral wells. inhibition, % at 12.3 µM. 340,000 tested, 0.098% active. AID 743397;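 active = mean replicate inhibition of at least 30% and at least 1% of replicates passing that level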
GC-B act = human GC-B receptor activators, primary screen, HEK293 GC-B cells, cGMP TR-FRET, EC30 CNP. 0% at EC30 CNP, 100% saturating CNP. activation, % at 10 µM. 370,000 tested, 0.11% active;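 active = activation at 10 µM reaching about 35% in either raw or pattern-adjusted values, limit read from the data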
NSD2 HMT inh = NSD2 histone methyltransferase inhibitors, primary screen, biochemical, AlphaScreen, single concentration, set 2; NSD2 peptide methylation, 120 min; 310,000 tested, 0.54% active; AID 743445, 2014; Histone-lysine N-methyltransferase NSD2 (Homo sapiens), O96028; inhibition, % at 12.5 µM; in the data active = inhibition above about 50%
FN deposition inh = inhibitors of fibronectin matrix deposition, primary screen, AH1F cells, Alexa488-fibronectin fluorescence, plate reader; AH1F fibroblasts, overnight; inhibition, % at 12.6 µM; 350,000 tested, 0.086% active; AID 743247, 2014;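 active = mean inhibition across replicates of 30% or more, regardless of how many single replicates reach that level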
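Measured by – fluorescence 485/525 nm · System – AH1F fibroblast monolayer, labelled fibronectin deposition · Amount – 10000 cells per well · Buffer or medium – serum-reduced DMEM (2% serum) · Doses – single dose, pinned · Also added – fluorescent fibronectin at 24 nM final · Schedule – 1 h cell attachment, overnight exposure to compound and label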
NPR1 activator = GC-A stimulated cGMP production enhancers – HEK293 GC-A cells, cGMP TR-FRET, EC30 ANP, primary screen | 370,000 tested, 0.14% active | Atrial natriuretic peptide receptor 1 (Homo sapiens), P16066 | AID 1671463, 2021 | activation, % at 10 µM | 0% at EC30 ANP, 100% saturating ANP; in the data active = activation above about 40%
CASP6 VEID inh = human caspase-6 inhibitors, primary screen, biochemical, VEID-R110 fluorescence, single point, set 2; P55212; purified caspase-6, Z-VEID-R110 cleavage fluorescence; inhibition, % at 12.5 µM; 350,000 tested, 0.53% active; AID 686996, 2013;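 active = mean inhibition across replicates at least about 35%, with every replicate also reaching that limit, limit read from the data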
Target sequence (P55212 24-179 limits assumed): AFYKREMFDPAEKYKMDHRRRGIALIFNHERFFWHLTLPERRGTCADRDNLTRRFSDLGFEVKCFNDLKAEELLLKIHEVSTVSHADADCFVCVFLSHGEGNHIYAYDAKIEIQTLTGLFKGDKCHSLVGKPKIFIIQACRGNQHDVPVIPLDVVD
Target sequence (P55212 194-293 limits assumed): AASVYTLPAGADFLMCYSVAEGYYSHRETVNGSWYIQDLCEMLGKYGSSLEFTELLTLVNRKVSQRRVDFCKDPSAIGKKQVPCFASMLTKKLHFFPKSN
Each line names hits and unclear results; the compound was inactive in the other large screens.

O=C(O)c1ccccc1NS(=O)(=O)c1ccc(N/N=C/c2cccc(O)c2O)c([N+](=O)[O-])c1	CASP6 VEID inh 60
COc1ccc2c(c1)c(CCN1C(=O)c3ccccc3C1=O)cn2C(=O)c1ccco1	CASP6 VEID inh 38 (no result: FN deposition inh)
O=[N+]([O-])c1ccc2c(c1)N([O-])C1(CCCCC1)[N+]2=O	NSD2 HMT inh 84
Cc1cc(NC(=O)CSc2nc(-c3ccco3)cc(C(F)(F)F)n2)no1	none (no result: CaV13 FRET inh, FN deposition inh, CASP6 VEID inh)
Cc1ccc(NC(=O)CCCN2C(=O)/C(=C/C=C/c3ccccc3)SC2=S)cc1	none (no result: CASP6 VEID inh)
CN1CCc2cc3c(c4c2[C@H]1[C@H](O)c1ccccc1-4)OCO3	CASP6 VEID inh 49 (no result: NSD2 HMT inh)
Nc1ccc(S(=O)(=O)Nc2nc3ccccc3o2)cc1	CASP6 VEID inh 62
COc1ccc(/C=N/Nc2cc(C)nc(N3CCOCC3)n2)cc1OC	none
CCc1ccc(S(=O)(=O)/N=C2\C=C(NS(=O)(=O)c3ccccc3)C(=O)c3ccccc32)cc1	NSD2 HMT inh 127.7, CASP6 VEID inh 49.5
CO[C@H]1CN(C)C(=O)c2cc(NC(=O)Cc3ccccc3)ccc2OC[C@@H](C)NC[C@@H]1C	none (no result: CaV13 FRET inh, GC-B act, NSD2 HMT inh, NPR1 activator, CASP6 VEID inh)
Cc1oc(-c2cccs2)nc1CN1CCN(CCC(C)C)C(CCO)C1 (stereo unspecified)	none
CCOC(=O)N1CCC(NC2CCCCCCC2)CC1	none (no result: FN deposition inh, CASP6 VEID inh)
CC(NC(=O)CN1c2cccc3cccc(c23)S1(=O)=O)c1ccc(S(N)(=O)=O)cc1 (stereo unspecified)	CASP6 VEID inh 56
COCCn1c(=N)c(C(=O)NCCc2ccccc2)cc2c(=O)n3cccc(C)c3nc21	none (no result: CaV13 FRET inh, FN deposition inh, CASP6 VEID inh)
Cc1ccc2c(c1)-c1c(cnn1CC(=O)Nc1ccccc1N1CCN(C)CC1)CO2	CaV13 FRET inh 46.0 (no result: NSD2 HMT inh)
CC(C)NC(=S)NNc1ncnc2sc3c(c12)CC(C)(C)OC3	GC-B act 38
CC[C@H](C)/C=C(C)/C=C/C1=CC2=CC(=O)[C@]3(C)OC(=O)[C@@H](C(C)=O)[C@@H]3C2=CO1	none (no result: CaV13 FRET inh, NSD2 HMT inh, FN deposition inh)
Cc1cc(C)c(Cn2c(=O)n(CCCC(=O)NCc3ccco3)c(=O)c3sccc32)c(C)c1	FN deposition inh 34 (no result: CASP6 VEID inh)
CC(=O)Nc1ccc(C=NNc2ccc([N+](=O)[O-])cc2S(=O)(=O)Nc2ccccc2C(=O)O)cc1	none
CSc1ccccc1NC(=O)Nc1cccc(F)c1	none
C/C=C/c1cnc2c(c1)C(=O)N([C@H](C)CO)C[C@H](C)[C@H](CN(C)C(=O)C1CCOCC1)O2	none (no result: CaV13 FRET inh, GC-B act, NSD2 HMT inh, FN deposition inh, NPR1 activator)
O=C(O)c1cccc(-n2cccc2/C=C2/NC(=O)N(c3cccc(Cl)c3)C2=O)c1	CASP6 VEID inh 72.2
CC(=O)N1CCc2c(sc(NC(=O)Cc3ccccc3)c2C(N)=O)C1	CASP6 VEID inh 67 (no result: NSD2 HMT inh)
N=c1oc2cc(O)ccc2cc1C(=O)Nc1nc2ccccc2s1	CaV13 FRET inh 81
CCOC(=O)N1CCN(C(C(=O)NC2CCCC2)C(C)C)CC1 (stereo unspecified)	CASP6 VEID inh 38 (no result: NSD2 HMT inh)
Cn1c(N)c(C(=O)COC(=O)c2cc(S(=O)(=O)N3CCOCC3)ccc2F)c(=O)n(C)c1=O	GC-B act 37.2
O=C(CCCn1c(=O)c2sccc2n(Cc2cc(=O)n3ccccc3n2)c1=O)NCc1ccco1	CaV13 FRET inh active (no result: NSD2 HMT inh)
Cc1cccn2c(=O)c3cc(C(=O)NCCc4ccccc4)c(=N)n(CCCn4ccnc4)c3nc12	CaV13 FRET inh 33 (no result: FN deposition inh, CASP6 VEID inh)
CS(=O)(=O)c1sc(C#N)c2c1C(=O)CC(c1ccccc1)C2 (stereo unspecified)	GC-B act 48, FN deposition inh 37 (no result: NSD2 HMT inh)
C[C@@H]1CN([C@H](C)CO)C(=O)c2cc(NS(C)(=O)=O)ccc2O[C@H]1CN(C)Cc1ccc(Oc2ccccc2)cc1	none (no result: CaV13 FRET inh, GC-B act, NSD2 HMT inh, NPR1 activator)
COc1ccccc1CNC(=O)C[C@@H]1C[C@@H]2c3cc(NS(=O)(=O)c4ccc(F)cc4)ccc3O[C@@H]2[C@H](CO)O1	none (no result: CaV13 FRET inh, GC-B act, NSD2 HMT inh, FN deposition inh, NPR1 activator)

Source: PubChem
